The text below walks through data of the RNAGym collection of RNA variant scans (doi:10.1126/science.aae0568).

Fewer inactive variants are shown than the library holds.

The chains are these.
B1: tRNA (parent)
chain: GUUCCGUUGGCGUAAUGGUAACGCGUCUCCCUCCUAAGGAGAAGACUGCGGGUUCGAGUCCCGUACGGAACG

The variants in this data set derive from B1. Briefly: yeast fitness relative to wild type (ratio to wild type); higher = fitter; tRNA-Arg(CCU), competitive growth, 37 C, YPD. In outline: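 Genotype frequency changes were the basis for Darwinian fitness relative to wild type. The frequencies came from 100-nucleotide paired-end sequencing of gene amplicons from the start population and each end population of pooled yeast strains with tRNA-Arg(CCU) gene variants at the native locus. Competition ran in YPD at 37°C for 24 hours in six replicates, genotypes needed ≥ 100 starting reads, and estimates < 0.5 were set to 0.5.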
In the case of GUUACGUUGGCGUAAUGGUAACGCGUCUCCCUCCUAAGGAGAAGACUGCGGGUUCGAGUCCCGUACUGAACG [C4A G67U], the yeast fitness stood at 0.843.

Turning to GUUGCGUUGGCGUAGUGGUAAGACGUCUCCCUCCUAAGGAGAAGACUGAGGGUUCGAGUCCCGUACGGAACG [C4G A15G C22G G23A C49A], the yeast fitness was no more than 0.5.

Regarding GUUACGUUGGCGUAAUGGUAACGCGUCUCCCGCCUAAGGAGAAGGCUGCGGGUUCGAGUCCCGUACGGUACG [C4A U32G A45G A69U], the yeast fitness was no more than 0.5.

As for GUUACGUCGGCGUAAUGGUAACGCGUCUCCCUCCUAAGGAGAAGACUGUGGGUUAGAGUCCCGUAUGGAACG [C4A U8C C49U C55A C66U], the yeast fitness is no more than 0.5.

With GUUACGUUGGCGAAAUGAUAACGCGUCUCCCUCCUAAGGAGAAGACUGCGGAUUGGAGUCCCGUACGGUACG [C4A U13A G18A G52A C55G A69U], the yeast fitness was no more than 0.5.

For GUUACGAAGGCGUAAUGGUAACGCGUCUCCCUCCUAAGGAGAAGACUGCGGGUUCGAGUACCGUACGGAACG [C4A U7A U8A C60A], the yeast fitness was no more than 0.5.

As for GUUACGUUGGCGUAAUGGUAACGCGGCUGCCUCCUAAGGAGAAGACGGCGGGUUCGAGGCCCGUACGGAACG [C4A U26G C29G U47G U59G], the yeast fitness was no more than 0.5.

As for GUUACGUUGGCGUAAUGGUAACGCGUCUCCCUCCUAAGGACAAGACUGUGGGUUCGAGUCCCGUACGGAACG [C4A G41C C49U], the yeast fitness is no more than 0.5.

Take GUUACGUUGGCGUAAUGGUAACGCGUCUCCCUCCUAAGGAGAAGACCGCGGGUUCGAGUCCCGUACGGAACG [C4A U47C]: the yeast fitness worked out at 0.773.

For the variant GUUGCGUUGGCGUAAUGGUAACGCGUCUCCCUCCUAAGGAGAAGACUGCGGGUUCGAGUCCCGUACGGAACG [C4G], the yeast fitness was found to be 1.01.

For the variant GUUACGUUGGCGUAAUGGUAACGCGUCUCCCUCCUAAGGAGAAGACUCCGGGUUCGAGUCCCGUACGGAACG [C4A G48C], the yeast fitness came out at 0.749.

As for GUUGCGUUGGCGUAGUGGUAACACGUCUCCCUCGUAAGGAGAAGACUGCGGGUUCGAGUCCCGUACAGAACG [C4G A15G G23A C34G G67A], the yeast fitness was 0.556.

As to GUUACGUUGGCGUAAUGGUAACGCGUCUCCCUCCUAAGGAGAAGACUGCGGGUUCUAGUCCCGUACGGAACG [C4A G56U], the yeast fitness was found to be 0.786.

With GUUACGUUGGCGUAAUGGUAACGCGUCUCCCUCCUAAGGAGAAGACUGCGGGUUCGAGUCCCGUACGCAACG [C4A G68C], the yeast fitness is 0.808.

With GUUACGUUGGCGUAAUGGUAACGCGUCUCCCUCCUAAGGAGAAGACUCCGCGUUCGUGUCCCGUACGCAACG [C4A G48C G51C A57U G68C], the yeast fitness was no more than 0.5.

For GUUGCGUUGGCGUAAUGGUGACGCGUCUCCCUCCUAAGGAGAAGACUGCGCGUUCGAGUCCCGUACGGAACG [C4G A20G G51C], the yeast fitness amounted to 0.66.

In the case of GUUGCGUUGGCGUCAUGGUAACGCCUCUCCCCCCUAAGGAGAAGUCUGCGGGUUCGUGUCCCGUACGGAACG [C4G A14C G25C U32C A45U A57U], the yeast fitness was no more than 0.5.

For GUUGCGUUGGCGUAGUAGUAACGCGUCUCCCUCAUAAGGAGAAGACUGCGGGUUCGAGUCCCGUACGGAACG [C4G A15G G17A C34A], the yeast fitness was no more than 0.5.

On to GUUGCGUUGGCGUAGUCGUAACGCGUCUCCCUCAUAAGGAGAAGACUGCGGGUUCGAGUCCCGUACGGAACG [C4G A15G G17C C34A], for which the yeast fitness came out at 0.598.

As to GUUGCGUUGGCGUACUGGUAACGCGUCUCACUCCUAAGGAGCAGACUGCGGGUUCAUGUCCCGUACGGAACG [C4G A15C C30A A42C G56A A57U], the yeast fitness was no more than 0.5.

As to GUUGCGUUGGCGUCAUGGUAACGCGUCUCCCUCCUAAGGAGAAGACUCCGGGUUCGAGUCCCGUACGGUGCG [C4G A14C G48C A69U A70G], the yeast fitness is no more than 0.5.

As to GUUACGUUGGCGCAAUGGUAACCCGUCUCCCUCGUAAGGAGAAGGCUGCGGGCUCGAGUCCCGAACGGAACG [C4A U13C G23C C34G A45G U53C U64A], the yeast fitness stood at 0.675.

For the variant GUUACGUUGGCGUAAUGGGAACGCGUCUCCCUCCUCAGGAGAAGACUGCGGGUUCGAGUCCCGUACGGAACG [C4A U19G A36C], the yeast fitness is 0.506.

Consider GUUACGUUGGCGUAACGGUAACGCGUCUCCCUUCUAAGGAGGAGACUGCGGGUUCGAGUCCCGUACGGAACG [C4A U16C C33U A42G], for which the yeast fitness was no more than 0.5.

Take GUUACGUCGGCGUAAUGGUAACGGGUCUCCCUCCUAAGGAGAACACUGCGGGUUCGAGUCCCGUACGUAACG [C4A U8C C24G G44C G68U]: the yeast fitness is no more than 0.5.

Consider GUUACGUUGGCGUAACGGUAACGCGUCUCCCUCUUAAGGAGAAGACUGCGGGUUCGAGUCACGUACGGAACG [C4A U16C C34U C61A], for which the yeast fitness is no more than 0.5.

GUUACGUUGGCGUAAUGGUAACGCGUCUCCCUCCCAAGGAGAACACUGCGGGUUCGAGUCCCGUACGGAACG [C4A U35C G44C]: the yeast fitness was no more than 0.5.

GUUGCGUUGGCGUGAUGGUAACGCGUUUCCCUCCUAAGGAGUAGACUGCGGGUUCGAGUCCCGUACGGAACG [C4G A14G C27U A42U]: the yeast fitness is no more than 0.5.

For the variant GUUGCGUUGGCGUAGUGGUGACACGUCUCCCUCGUAAGGAGAAGACUGCGGGUUCGAGUCCCGUACAGAACG [C4G A15G A20G G23A C34G G67A], the yeast fitness is no more than 0.5.

As for GUUACGUUGGCGUAAUGGUAACGCGUCUCCCCCCUAAGGAGAAGAAUGCGGGUUCGAGUCCCGUACGGAACG [C4A U32C C46A], the yeast fitness was 0.697.

Turning to GUUGCGUUGGCGUAAUGGUCACGCGGCUCCCUUCUAAGGAGAACACUGCGGGUUCGAGACCCGUACGGAACG [C4G A20C U26G C33U G44C U59A], the yeast fitness is no more than 0.5.

In the case of GUUACGUUGGCGUAAUGGAAACGCGUUUCCCUCCUAAGGAGAAGACUGCGGGUUCGAGUCCCGUACAGAACG [C4A U19A C27U G67A], the yeast fitness worked out at 0.573.

As to GUUACGUUGGCGUAAUGGUAACGCGUCUCCCCCCUAAGGAGAAGAGUGCGGGUUCGAGUCCAGUACGGAACG [C4A U32C C46G C62A], the yeast fitness was no more than 0.5.

In the case of GUUACGUCGGCGUAAUGCUAACGCGUCUCCCUUCUAAGGAGAAGACUGCGGGUUCGAGUCCCGUACGGAACG [C4A U8C G18C C33U], the yeast fitness is no more than 0.5.

Take GUUACGUUGGCGUAAAGGUAACGCGUCUCGUUCCUAAGGAGAAGACUGCGGGUUCGAGUCCCGUACGGAACG [C4A U16A C30G C31U]: the yeast fitness was no more than 0.5.

For GUUACGUUGGCGUAAUGGUAACGCGUCUCCCUCCUAAGGAGAAGACUGCGGGUUCGAGUCCCGAACGGAACG [C4A U64A], the yeast fitness turned out to be 0.815.

On to GUUGCGUUGGCGUACUGGUAACGCGGCUCCCUCCUAAGGACAAGACUGCGGGUUCGAGUCCCGUACGGUACG [C4G A15C U26G G41C A69U], for which the yeast fitness is no more than 0.5.

GUUGCGUUGGCGUAGUGGUAACGCGUCUCCCUCCUAAGGAGAAGACUGCGGGUUCGAGUCCCGUACGGAACG [C4G A15G]: the yeast fitness is 0.732.
